{"data": "Results collected from several papers", "target": "Serine/threonine-protein kinase TAO2 (TAOK2, Homo sapiens, UniProt Q9UL54)", "Sequence (Q9UL54 1-1235, as in one of the studies)": "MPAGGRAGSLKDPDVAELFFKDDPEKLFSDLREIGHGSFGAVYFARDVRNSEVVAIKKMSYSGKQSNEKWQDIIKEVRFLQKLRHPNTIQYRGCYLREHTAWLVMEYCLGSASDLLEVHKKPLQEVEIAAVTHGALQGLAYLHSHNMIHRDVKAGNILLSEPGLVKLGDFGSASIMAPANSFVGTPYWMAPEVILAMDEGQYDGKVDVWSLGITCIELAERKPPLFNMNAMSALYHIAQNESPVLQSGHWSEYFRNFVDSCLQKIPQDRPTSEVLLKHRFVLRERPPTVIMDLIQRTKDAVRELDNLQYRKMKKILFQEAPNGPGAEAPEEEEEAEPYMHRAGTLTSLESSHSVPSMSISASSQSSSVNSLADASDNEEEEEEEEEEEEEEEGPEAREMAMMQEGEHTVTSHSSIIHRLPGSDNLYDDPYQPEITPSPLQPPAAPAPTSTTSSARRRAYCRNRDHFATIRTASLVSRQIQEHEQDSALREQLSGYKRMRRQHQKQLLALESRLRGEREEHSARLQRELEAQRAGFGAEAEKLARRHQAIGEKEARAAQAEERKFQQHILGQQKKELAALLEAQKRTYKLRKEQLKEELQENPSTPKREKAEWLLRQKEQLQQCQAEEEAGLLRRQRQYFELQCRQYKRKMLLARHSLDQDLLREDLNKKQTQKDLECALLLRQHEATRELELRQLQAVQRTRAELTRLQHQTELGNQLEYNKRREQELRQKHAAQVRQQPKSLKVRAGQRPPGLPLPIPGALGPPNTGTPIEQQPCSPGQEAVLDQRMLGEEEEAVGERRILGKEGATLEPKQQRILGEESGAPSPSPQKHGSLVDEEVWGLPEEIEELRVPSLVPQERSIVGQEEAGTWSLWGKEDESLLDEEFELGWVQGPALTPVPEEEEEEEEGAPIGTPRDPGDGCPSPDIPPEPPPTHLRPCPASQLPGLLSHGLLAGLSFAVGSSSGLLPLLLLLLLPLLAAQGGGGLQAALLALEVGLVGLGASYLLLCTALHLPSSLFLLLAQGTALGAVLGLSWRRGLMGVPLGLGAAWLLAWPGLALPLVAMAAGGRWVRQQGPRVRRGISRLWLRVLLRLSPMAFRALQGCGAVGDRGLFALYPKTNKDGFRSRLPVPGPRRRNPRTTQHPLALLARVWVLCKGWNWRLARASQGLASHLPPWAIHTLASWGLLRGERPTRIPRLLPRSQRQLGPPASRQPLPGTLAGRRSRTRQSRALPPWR", "note": "Protocols differ between the studies behind these lines."}
{"Compound": "Cc1cnc(NC2CCOCC2)nc1-n1cnc(C(=O)NC(CN)c2cc(F)cc(Cl)c2)c1 (stereo not drawn)", "test": "enzyme activity, inhibitor, radiometric", "setting": "1 µM", "measurement": "remaining activity", "result": "88%"}
{"Compound": "CCN(CC)CCNC(=O)c1c(C)[nH]c(/C=C2\\C(=O)Nc3ccc(F)cc32)c1C", "test": "enzyme activity, inhibitor", "setting": "0.3 µM", "measurement": "inhibition", "result": "-3%"}
{"Compound": "O=C1CCc2cc(Nc3cc(OC4CCOCC4)c([N+](=O)[O-])cc3Cl)ccc2N1", "test": "cell-free assay, competition with immobilised ligand", "setting": "1 µM", "measurement": "remaining binding", "result": "82%"}
{"Compound": "c1ccc(CNc2nc(N3CCOc4ccccc43)nc3c2CCCC3)cc1", "test": "target engagement in cells, inhibitor, chemoproteomics", "setting": "20 mM", "measurement": "inhibition", "result": "-2.6%"}
{"Compound": "Fc1cccc(-n2cnc3c(NCc4nc5c(F)c(F)ccc5[nH]4)nc(N4CCOCC4)nc32)c1", "test": "binding, competition with immobilised ligand", "setting": "10 µM", "measurement": "binding vs control", "result": "35%"}
{"Compound": "CNC(=O)c1cc(Oc2ccc(NC(=O)Nc3ccc(Cl)c(C(F)(F)F)c3)cc2)ccn1", "test": "enzyme activity, inhibitor", "setting": "10 µM", "measurement": "inhibition", "result": "102%"}
{"Compound": "CC(=O)N1CCC(c2ccc(C(=O)NC3=NCCN3)cc2C(F)(F)F)CC1", "test": "cell-free assay, competition with immobilised ligand", "setting": "1 µM", "measurement": "remaining binding", "result": "100%"}
{"Compound": "CC(C)(C)c1nc2c(s1)c1nc(N)ncc1c1ccc(NS(=O)(=O)c3c(F)cccc3F)c(F)c12", "test": "enzyme activity, inhibitor, radiometric", "setting": "1 µM", "measurement": "remaining activity", "result": "84%"}
{"Compound": "C[C@@H](c1cccc(C#N)c1)n1cc(Cl)cc(C(N)=O)c1=N", "test": "cell-free assay, competition with immobilised ligand", "setting": "1 µM", "measurement": "remaining binding", "result": "84%"}
{"Compound": "COc1cccc2c(NCc3ccccc3)nc(-n3c(N)nc4ccccc43)nc12", "test": "target engagement in cells, inhibitor, chemoproteomics", "setting": "20 mM", "measurement": "inhibition", "result": "-6.8%"}
{"Compound": "COc1cc(-c2cc(-c3ccc(N4CCNCC4)cc3)cnc2C)cc(OC)c1OC", "test": "enzyme activity, inhibitor", "setting": "1 µM", "measurement": "inhibition", "result": "2%"}
{"Compound": "CCN(CC)c1ccc(C2=NNC(=O)CC2C)cc1[N+](=O)[O-] (stereo not drawn)", "test": "enzyme activity, inhibitor", "setting": "10 µM", "measurement": "remaining activity", "result": "95%"}
{"Compound": "COc1cc(Cl)c(C(=O)N[C@@H](CN[C@H]2CC[C@@H](N)CC2)Cc2ccc(C#N)cc2)cc1-c1ccc(CN[C@H](C)c2ccc(C)cc2)o1", "test": "enzyme activity, inhibitor", "setting": "1 µM", "measurement": "remaining activity", "result": "96%"}
{"Compound": "CCCOc1ccc(OC)c(F)c1C(=O)c1ccc(C(=O)N[C@@H]2CNC[C@H]2NC(=O)c2ccc3[nH]ncc3c2)cc1", "test": "enzyme activity, inhibitor", "setting": "10 µM", "measurement": "remaining activity", "result": "95%"}
{"Compound": "CN(C)c1ncnc(-c2ccc3nc(Nc4cc(CN5CCN(C(=O)CC(F)(F)F)CC5)ccn4)[nH]c3c2)c1Cl", "test": "cell-free assay, competition with immobilised ligand", "setting": "1 µM", "measurement": "remaining binding", "result": "80%"}
{"Compound": "Cc1ccc(Nc2nccc(N(C)c3ccc4c(C)n(C)nc4c3)n2)cc1S(N)(=O)=O", "test": "enzyme activity, inhibitor", "setting": "0.3 µM", "measurement": "inhibition", "result": "43%"}
{"Compound": "O=C(N1CCS(=O)(=O)CC1)N1C[C@H](c2ccc(OC(F)(F)F)cc2)C[C@H](c2nc(C3CC3)no2)C1", "test": "cell-free assay, competition with immobilised ligand", "setting": "1 µM", "measurement": "remaining binding", "result": "100%"}
{"Compound": "C[C@@H]1CCN(c2nccc(-c3cnn4ncccc34)n2)C1", "test": "binding", "setting": "1 µM", "measurement": "remaining binding", "result": "75%"}
